Structures are written as SMILES. Residues, ends and D or L forms follow the SMILES beside them.

Assay [1] has as its target Neuronal acetylcholine receptor; alpha3/beta2 (Rattus norvegicus, UniProt P04757+P12390). Kind of assay: Inhibition of rat Nicotinic acetylcholine receptor alpha3-beta2 expressed in Xenopus Oocytes. The format is cell-based. Summed up:
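Rat nAChR subunit cRNAs (50 nL, 5–50 ng/µL) injected into Xenopus oocytes, kept at 19 °C in ND96 pH 7.4 with gentamycin; two-electrode voltage clamp at −70 mV, 2–10 days post-injection. Peptide added to static bath, 3–10 min before agonist; sub-1 nM also perfused 10–15 min. IC50 from fitted concentration–response curves with Hill slope.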

A short description of assay [2]: Inhibition ratio of rat alpha 3 beta 2 nicotinic acetylcholine receptor (nAChR) to that of at alpha 7 nicotinic acetylcholine receptor (nAChR).

Neuronal acetylcholine receptor; alpha3/beta2, sequence (P04757 whole entry, the tested form may be a part): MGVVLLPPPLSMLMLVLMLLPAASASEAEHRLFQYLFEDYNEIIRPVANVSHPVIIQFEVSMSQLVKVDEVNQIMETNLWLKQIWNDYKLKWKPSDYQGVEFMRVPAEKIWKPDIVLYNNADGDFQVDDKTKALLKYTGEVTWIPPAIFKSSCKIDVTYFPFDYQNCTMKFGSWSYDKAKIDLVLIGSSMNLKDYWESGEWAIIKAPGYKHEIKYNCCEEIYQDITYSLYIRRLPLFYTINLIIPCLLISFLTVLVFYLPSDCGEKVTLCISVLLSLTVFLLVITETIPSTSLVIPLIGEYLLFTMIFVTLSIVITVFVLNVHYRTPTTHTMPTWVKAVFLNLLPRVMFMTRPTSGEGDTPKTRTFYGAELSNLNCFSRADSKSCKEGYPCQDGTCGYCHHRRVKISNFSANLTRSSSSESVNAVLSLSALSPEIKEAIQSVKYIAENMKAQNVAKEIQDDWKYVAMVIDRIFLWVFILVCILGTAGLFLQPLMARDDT
Neuronal acetylcholine receptor; alpha3/beta2, sequence (P12390 whole entry, the tested form may be a part): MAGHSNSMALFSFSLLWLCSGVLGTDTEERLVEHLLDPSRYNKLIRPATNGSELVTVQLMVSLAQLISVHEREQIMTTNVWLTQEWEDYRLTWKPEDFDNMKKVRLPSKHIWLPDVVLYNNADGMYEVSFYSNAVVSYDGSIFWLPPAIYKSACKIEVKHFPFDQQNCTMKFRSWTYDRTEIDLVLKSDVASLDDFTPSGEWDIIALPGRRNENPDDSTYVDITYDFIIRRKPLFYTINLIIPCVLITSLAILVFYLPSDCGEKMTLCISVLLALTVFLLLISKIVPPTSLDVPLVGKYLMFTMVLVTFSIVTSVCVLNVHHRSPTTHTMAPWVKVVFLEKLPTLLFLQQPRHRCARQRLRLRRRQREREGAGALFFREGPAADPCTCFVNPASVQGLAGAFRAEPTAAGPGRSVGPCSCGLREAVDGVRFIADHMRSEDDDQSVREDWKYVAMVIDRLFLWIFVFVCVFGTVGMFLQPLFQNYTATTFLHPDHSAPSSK

As for `CC[C@H](C)[C@H](N)C(=O)N[C@@H](CCCN=C(N)N)C(=O)N[C@@H](CC(=O)O)C(=O)N[C@@H](CC(C(=O)O)C(=O)O)C(=O)N[C@@H](CS)C(=O)N[C@@H](CS)C(=O)N[C@@H](CO)C(=O)N[C@@H](CC(N)=O)C(=O)N1CCC[C@H]1C(=O)N[C@@H](C)C(=O)N[C@@H](CS)C(=O)N[C@@H](CCCN=C(N)N)C(=O)N[C@H](C(=O)N[C@@H](CC(N)=O)C(=O)N[C@@H](CC(N)=O)C(=O)N1C[C@H](O)C[C@H]1C(=O)N[C@@H](Cc1c[nH]cn1)C(=O)N[C@H](C(=O)N[C@@H](CS)C(N)=O)C(C)C)C(C)C` (HELM PEPTIDE1{I.R.D.[O=C(O)C(C[C@H](N[*:1])C(=O)[*:2])C(=O)O].C.C.S.N.P.A.C.R.V.N.N.[Hyp].H.V.C.[am]}$$$$V2.0), in assay [1], the IC50 came to 10 nM. Besides, in assay [2], the Ratio was found to be 0.2.

In assay [1], `CC(C)C[C@@H](NC(=O)[C@@H](CO)NC(=O)[C@@H](CS)NC(=O)[C@@H](CS)NC(=O)CN)C(=O)N1CCC[C@H]1C(=O)N1CCC[C@H]1C(=O)N[C@@H](CS)C(=O)N[C@@H](C)C(=O)N[C@@H](C)C(=O)N[C@@H](CC(N)=O)C(=O)N[C@@H](CC(N)=O)C(=O)N1CCC[C@@H]1C(=O)N[C@@H](CC(=O)O)C(=O)N[C@@H](Cc1ccc(O)cc1)C(=O)N[C@@H](CS)C(N)=O` came in with an IC50 of 99 nM. For the same molecule, in assay [2], the Ratio was found to be 7.9.

Take `CC(C)C[C@@H](NC(=O)[C@@H](CO)NC(=O)[C@@H](CS)NC(=O)[C@@H](CS)NC(=O)CN)C(=O)N1CCC[C@H]1C(=O)N1CCC[C@H]1C(=O)N[C@@H](CS)C(=O)N[C@@H](C)C(=O)N[C@@H](C)C(=O)N[C@@H](CC(N)=O)C(=O)N[C@@H](CC(N)=O)C(=O)N1CCC[C@@H]1C(=O)N[C@@H](CC(=O)O)C(=O)N[C@@H](Cc1ccc(S)cc1)C(=O)N[C@@H](CS)C(N)=O`: in assay [1], the IC50 is 9.6 nM. Besides, the Ratio in assay [2] amounted to 0.04.

As a reminder, the IC50 is the concentration needed to halve the response being measured. Read a low IC50 as higher potency.

The values are drawn from ChEMBL document CHEMBL1148487, “Chemical and functional identification and characterization of novel sulfated alpha-conotoxins from the cone snail Conus anemone” (J Med Chem, 2004).
